Test results published in publication PMC12272566 (RSC Advances, 2025).

Columns and labels:
Assay type in all cases: biochemical
aldose reductase [1] = biological target: T1, aldose reductase (Rattus norvegicus, UniProt P07943); assay: aldose reductase inhibition assay
α-glucosidase = α-glucosidase (Saccharomyces cerevisiae, UniProt P53341); assay: inhibitory kinetic assay on α-glucosidase
aldose reductase [2] = biological target: T1, aldose reductase; assay: inhibitory kinetic assay on aldose reductase
In short: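 Aldose reductase from rat lens tissue. Reactions held NADPH (0.3 mM), phosphate buffer (100 mM, pH 6.2) and lithium sulfate (0.6 mM), with DL-glyceraldehyde substrate at several concentrations, with or without test compound, at 37 °C for 10 min. NADPH decrease was read at 340 nm. Rates were fitted by nonlinear Michaelis–Menten regression with Lineweaver–Burk, Dixon and slope secondary plots to derive Km, Vmax and Ki.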

α-glucosidase, sequence (P53341 whole entry): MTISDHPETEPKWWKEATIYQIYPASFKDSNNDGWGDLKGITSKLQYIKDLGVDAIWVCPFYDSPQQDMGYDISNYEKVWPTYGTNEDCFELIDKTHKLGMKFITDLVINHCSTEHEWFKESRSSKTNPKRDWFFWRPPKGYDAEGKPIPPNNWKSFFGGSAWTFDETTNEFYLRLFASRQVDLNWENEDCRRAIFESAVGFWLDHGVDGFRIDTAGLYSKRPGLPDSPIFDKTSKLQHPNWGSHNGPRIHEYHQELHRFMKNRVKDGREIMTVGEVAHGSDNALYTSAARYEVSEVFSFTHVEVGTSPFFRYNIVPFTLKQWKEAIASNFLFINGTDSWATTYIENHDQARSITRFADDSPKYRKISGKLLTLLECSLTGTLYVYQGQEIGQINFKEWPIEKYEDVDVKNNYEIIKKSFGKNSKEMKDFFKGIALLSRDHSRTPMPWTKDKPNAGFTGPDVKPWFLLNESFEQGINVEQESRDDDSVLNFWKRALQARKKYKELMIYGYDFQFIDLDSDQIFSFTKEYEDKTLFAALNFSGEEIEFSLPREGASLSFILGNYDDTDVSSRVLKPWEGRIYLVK

COc1cc(O)cc(/C=C/c2ccc(O)cc2)c1 [pinostilbene, 3-methoxy-4′,5-dihydroxy-trans-stilbene]
IC50 (aldose reductase [1]): 55.4 ± 4.31 µM | Ki (α-glucosidase): 14.3 ± 1.49 µM | inhibition type against α-glucosidase (α-glucosidase; Vmax decreased, Km fixed): noncompetitive-type inhibition | Ki (aldose reductase [2]): 60 ± 4.64 µM | inhibition type against aldose reductase (aldose reductase [2]; Vmax decreased, Km fixed): noncompetitive-type inhibition

COc1cc(/C=C/c2ccc(O)cc2)cc(OC)c1 [pterostilbene]
effect on aldose reductase inhibition (in words) (aldose reductase [1]; 0–10 mM tested, data not shown): weak effect
